Laboratory results from ChEMBL document CHEMBL3085708, “Identification and profiling of 3,5-dimethyl-isoxazole-4-carboxylic acid [2-methyl-4-((2S,3'S)-2-methyl-[1,3']bipyrrolidinyl-1'-yl)phenyl] amide as histamine H(3) receptor antagonist for the treatment of depression” (Bioorg Med Chem Lett, 2013).

Experiments:
Histamine H3 receptor [1] = target: T1, Histamine H3 receptor (Homo sapiens, UniProt Q9Y5N1); assay: Inverse agonist activity at human histamine H3 receptor (445 amino acid residues) expressed in CHO cells by CRE-luciferase reporter gene assay; format: functional, cell-based
[2] = AUC (0 to infinity) in Sprague-Dawley rat brain at 2 mg/kg, iv; format: ADME, organism-based; parameters: time infinity, dose 2 mg/kg, route intravenous
How it was run: (§1)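 Single-dose PK; male OF1 mice and male Sprague-Dawley rats, 2 mg/kg iv and 10 mg/kg po. Mouse vehicles: iv 50% 1-methyl-2-pyrrolidinone in saline (1.0 mg/mL); po 5% DMSO/0.5% MC/0.2% Tween80 (1.0 mg/mL). Rat vehicles: iv saline (0.5 mg/mL); po 0.5% MC/0.2% Tween80 (1.0 mg/mL). Plasma and brain exposure read as AUC0-∞ and t1/2.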

[3] = Volume of distribution in OF1 mouse at 2 mg/kg, iv; format: ADME, organism-based; parameters: dose 2 mg/kg, route intravenous; conditions: in vivo
How it was run: (§2)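 Male OF1 mice given 2 mg/kg iv (50% 1-methyl-2-pyrrolidinone in saline, 1.0 mg/mL) and 10 mg/kg po (5% DMSO/0.5% MC/0.2% Tween80, 1.0 mg/mL); plasma and brain exposure measured; B/P ratio from iv AUC.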

Mus musculus = assay: Toxicity in mouse assessed as effect on social interaction at 30 mg/kg, po; format: organism-based; parameters: dose 30 mg/kg, route oral; conditions: in vivo
How it was run: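 Acute oral group toxicity in mice: behavioural side effects scored (social interaction, motility, preconvulsant signs, convulsions, tremor) after single po doses of 30 and 100 mg/kg.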

[4] = Cmax in Sprague-Dawley rat plasma at 10 mg/kg, po; format: ADME, organism-based; parameters: dose 10 mg/kg, route oral
How it was run: (§3)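 Oral PK at 10 mg/kg po in male OF1 mice (vehicle 5% DMSO/0.5% MC/0.2% Tween80, 1.0 mg/mL) and male Sprague-Dawley rats (vehicle 0.5% MC/0.2% Tween80, 1.0 mg/mL). Cmax and tmax taken from plasma and brain concentration–time profiles.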

[5] = Elimination half life in Sprague-Dawley rat plasma at 2 mg/kg, iv; format: ADME, organism-based; parameters: dose 2 mg/kg, route intravenous; conditions: read-out: beta t1/2 (converted); how it was run: as §1
[6] = Cmax in Sprague-Dawley rat brain at 10 mg/kg, po; format: ADME, organism-based; parameters: dose 10 mg/kg, route oral; how it was run: as §3
[7] = Drug metabolism in dog liver microsomes; format: ADME, Canis lupus familiaris; conditions: read-out: Drug metabolism
[8] = AUC (0 to infinity) in Sprague-Dawley rat brain at 10 mg/kg, po; format: ADME, organism-based; parameters: time infinity, dose 10 mg/kg, route oral; how it was run: as §1
Histamine H3 receptor [9] = target: T1, Histamine H3 receptor; assay: Displacement of [3H]-methylhistamine from human histamine H3 receptor transfected in human 293 cells after 1 hr by scintillation counting analysis; format: cell-based
[10] = Tmax in Sprague-Dawley rat brain at 10 mg/kg, po; format: ADME, organism-based; parameters: dose 10 mg/kg, route oral
How it was run: (§4)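 Male Sprague-Dawley rats dosed 2 mg/kg iv in saline (0.5 mg/mL) and 10 mg/kg po in 0.5% MC/0.2% Tween80 (1.0 mg/mL); plasma and brain concentrations followed.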

[11] = Toxicity in guinea pig heart assessed as decrease in ventricular contraction at 10 uM relative to control; format: tissue-based, Cavia porcellus, Cardiac ventricle
Homo sapiens = species: Homo sapiens; assay: Inhibition of sigma-2 receptor (unknown origin) at 10 uM relative to control
[12] = Mutagenic activity in micronucleus (unknown origin) at 5 to 950 ug/mL in presence of human liver microsomes; format: toxicity
How it was run: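 In vitro micronucleus test; concentrations 5 to 950 µg/mL, run with and without metabolic activation by human liver microsomes.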

[13] = Elimination half life in OF1 mouse plasma at 2 mg/kg, iv; format: ADME, organism-based; parameters: dose 2 mg/kg, route intravenous; conditions: read-out: beta t1/2 (converted); how it was run: as §1
[14] = Drug metabolism in dog plasma at 100 ng/ml after 4 hrs; format: ADME, cell-free, Canis lupus familiaris; conditions: read-out: Drug metabolism
How it was run: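 Compound spiked into blank plasma of human, mouse, rat, rabbit, macaque and dog at 100 ng/ml, then incubated in a 37 °C water bath for up to 4 h; percent metabolized reported.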

[15] = AUC (0 to infinity) in Sprague-Dawley rat plasma at 2 mg/kg, iv; format: ADME, organism-based; parameters: time infinity, dose 2 mg/kg, route intravenous; how it was run: as §1
[16] = Tmax in OF1 mouse plasma at 10 mg/kg, po; format: ADME, organism-based; parameters: dose 10 mg/kg, route oral; how it was run: as §2
[17] = Ratio of AUC (0 to infinity) in brain to plasma in OF1 mouse at 2 mg/kg, iv; format: ADME, organism-based; parameters: dose 2 mg/kg, route intravenous; conditions: brain and plasma, read-out: Ratio AUC
[18] = Therapeutic index, ratio for toxicity in mouse to ratio for antidepression-like activity in rat; conditions: in vivo, read-out: TI
[19] = target: T2, Voltage-gated inwardly rectifying potassium channel KCNH2 (Canis lupus familiaris, UniProt Q9TSZ3); assay: Inhibition of canine ERG current transfected in CHO cells by patch clamp assay; format: cell-based
T2 sequence (Q9TSZ3 whole entry): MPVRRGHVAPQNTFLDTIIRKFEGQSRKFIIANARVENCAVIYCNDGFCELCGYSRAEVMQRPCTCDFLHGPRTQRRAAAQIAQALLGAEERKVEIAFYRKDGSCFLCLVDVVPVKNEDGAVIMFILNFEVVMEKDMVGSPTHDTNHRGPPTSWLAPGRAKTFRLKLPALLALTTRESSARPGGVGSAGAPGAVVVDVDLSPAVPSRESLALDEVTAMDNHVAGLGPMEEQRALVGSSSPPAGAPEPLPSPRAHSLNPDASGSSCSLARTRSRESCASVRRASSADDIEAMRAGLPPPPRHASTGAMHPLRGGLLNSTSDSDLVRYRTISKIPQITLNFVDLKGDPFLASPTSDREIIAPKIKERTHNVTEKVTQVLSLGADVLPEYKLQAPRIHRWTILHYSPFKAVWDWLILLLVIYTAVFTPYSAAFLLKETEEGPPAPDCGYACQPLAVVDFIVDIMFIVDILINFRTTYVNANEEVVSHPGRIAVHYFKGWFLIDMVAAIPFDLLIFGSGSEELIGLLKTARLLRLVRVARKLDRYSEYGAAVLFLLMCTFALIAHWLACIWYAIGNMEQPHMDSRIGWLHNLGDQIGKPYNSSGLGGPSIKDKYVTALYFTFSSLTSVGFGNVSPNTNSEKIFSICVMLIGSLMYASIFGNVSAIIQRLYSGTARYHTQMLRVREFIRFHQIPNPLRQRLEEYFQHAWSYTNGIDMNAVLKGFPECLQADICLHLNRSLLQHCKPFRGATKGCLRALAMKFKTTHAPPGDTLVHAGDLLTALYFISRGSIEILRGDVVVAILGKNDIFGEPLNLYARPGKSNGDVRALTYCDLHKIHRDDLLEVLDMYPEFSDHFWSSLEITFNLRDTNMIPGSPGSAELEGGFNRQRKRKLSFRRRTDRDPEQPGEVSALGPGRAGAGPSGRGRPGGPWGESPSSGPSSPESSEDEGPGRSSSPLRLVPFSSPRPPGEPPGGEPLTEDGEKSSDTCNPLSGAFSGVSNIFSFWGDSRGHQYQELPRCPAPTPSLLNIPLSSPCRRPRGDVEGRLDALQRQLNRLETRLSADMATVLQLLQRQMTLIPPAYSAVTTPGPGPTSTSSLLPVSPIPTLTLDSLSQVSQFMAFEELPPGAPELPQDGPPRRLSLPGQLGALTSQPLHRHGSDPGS
How it was run: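 Whole-cell patch clamp on CHO cells stably transfected with the canine ERG gene; cERG current IC50 from n = 4.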

[20] = Volume of distribution in Sprague-Dawley rat at 2 mg/kg, iv; format: ADME, organism-based; parameters: dose 2 mg/kg, route intravenous; conditions: in vivo; how it was run: as §4

T1 sequence (Q9Y5N1 whole entry): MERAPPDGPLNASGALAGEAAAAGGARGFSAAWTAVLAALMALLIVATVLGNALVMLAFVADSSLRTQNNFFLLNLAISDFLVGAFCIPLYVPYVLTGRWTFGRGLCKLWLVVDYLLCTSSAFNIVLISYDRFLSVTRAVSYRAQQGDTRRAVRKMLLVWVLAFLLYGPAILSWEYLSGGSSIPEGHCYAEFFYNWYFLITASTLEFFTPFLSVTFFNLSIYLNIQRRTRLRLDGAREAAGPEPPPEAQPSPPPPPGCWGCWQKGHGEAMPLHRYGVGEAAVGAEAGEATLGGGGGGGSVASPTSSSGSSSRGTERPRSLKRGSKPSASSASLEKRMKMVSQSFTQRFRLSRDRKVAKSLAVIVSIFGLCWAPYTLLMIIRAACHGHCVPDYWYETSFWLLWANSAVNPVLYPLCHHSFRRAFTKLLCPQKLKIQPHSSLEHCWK

Structure (SMILES): Cc1cc(N2CC[C@H](N3CCC[C@@H]3C)C2)ccc1NC(=O)c1c(C)noc1C
- EC50 (Histamine H3 receptor [1]): 0.7 nM
- AUC(0-inf) [2]: 1200 ng·h/mL
- Vd [3]: 1.7 L/kg
- Activity (Mus musculus): Non-toxic
- Cmax [4]: 749 ng/mL
- half-life [5]: 72 min
- Cmax [6]: 599 ng/mL
- metabolised [7]: < 5%
- AUC(0-inf) [8]: 3400 ng·h/mL
- Ki (Histamine H3 receptor [9]): 0.1 nM
- Tmax [10]: 60 min
- inhibition at 10 µM [11]: 23%
- inhibition (Homo sapiens): 73%
- Activity [12]: Non-toxic
- half-life [13]: 39 min
- metabolised at 4 h, 100 ng/ml [14]: < 5%
- AUC(0-inf) [15]: 1100 ng·h/mL
- Tmax [16]: 10.2 min
- Kp [17]: 1.6
- selectivity ratio [18]: 3
- IC50 [19]: 44000 nM
- Vd [20]: 2.8 L/kg
